Sampled rows, rich in hits. Any-hit rate of the full collection: about 2%.
STEP inh: inhibitors of human striatal-enriched phosphatase STEP | recombinant STEP, OMFP fluorogenic substrate, fluorescence | inhibition, % at 20 µM | hit rate 0.25% among 360,000 | AID 588621 | P54829;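 active = inhibition at 20 µM, scaled per plate between control wells, above about 37%, limit read from the data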
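Material: STEP (striatal-enriched tyrosine phosphatase) enzyme, cell-free; Compound dosing: 20 µM single dose in 1% DMSO; Technique: fluorescence read at 480 nm ex / 540 nm em; Times: reaction 20 min, ambient temperature; Medium: 50 mM Bis-Tris pH 6.0 with 2.5 mM DTT and 0.005% Tween 20; Also added: OMFP at 25 µM.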
LMPTP inh: LMPTP (human) inhibition | hit rate 0.22% among 360,000 | inhibition, % at 20 µM | recombinant LMPTP-A, OMFP fluorogenic substrate, fluorescence intensity | P24666 | AID 651560;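 active = compounds that cut the enzyme signal by at least half of the control window in the single-dose screen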
Target sequence (P24666 whole entry, looked up): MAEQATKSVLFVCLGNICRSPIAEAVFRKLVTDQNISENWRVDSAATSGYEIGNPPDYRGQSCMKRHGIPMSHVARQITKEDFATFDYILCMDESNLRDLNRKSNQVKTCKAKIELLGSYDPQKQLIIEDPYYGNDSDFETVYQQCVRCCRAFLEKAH
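Assay system: LMPTP-A enzyme. Input: 0.625 nM LMPTP-A final. Probe or stimulus: 400 µM OMFP. Compound dosing: single 20 µM dose. Schedule: 50 min dark incubation at room temperature. Detection: fluorescence intensity of OMFP turnover product. Read-out: percent inhibition versus substrate-only and uninhibited controls. Benchmarks: no-enzyme low control, uninhibited high control.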
DNMT1 inh: blocks human DNA methyltransferase DNMT1; P26358; DNMT1 molecular beacon, Hinp1I cleavage, fluorescence; inhibition (reported as % activation of signal), % at 10 µM; hit rate 0.83% among 360,000; AID 588458; in the data active = inhibition above about 50%
Rpn11 inh: inhibitors of human proteasome Rpn11; hit rate 0.59% among 360,000; human 26S proteasome, Ub4-pepOG fluorescence polarization; 20S core pre-blocked with epoxomicin; AID 588493; inhibition, % at 20 µM;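 active = inhibition at 20 µM, scaled to each plate's controls, above about 33%, limit read from the data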
Target sequence (O00487 whole entry, looked up): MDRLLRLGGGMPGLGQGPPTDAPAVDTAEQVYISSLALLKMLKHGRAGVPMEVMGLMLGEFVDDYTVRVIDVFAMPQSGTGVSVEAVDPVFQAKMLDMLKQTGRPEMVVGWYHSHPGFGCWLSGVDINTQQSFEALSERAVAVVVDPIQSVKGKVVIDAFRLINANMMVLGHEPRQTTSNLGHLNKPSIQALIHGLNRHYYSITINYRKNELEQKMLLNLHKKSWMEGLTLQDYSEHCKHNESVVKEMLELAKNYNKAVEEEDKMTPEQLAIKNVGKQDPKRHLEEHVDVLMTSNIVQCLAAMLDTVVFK
Scp-1 inhibitor: blocks human Scp-1 phosphatase activity | Q9GZU7 | Recombinant Scp1, phosphopeptide, malachite green phosphate absorbance | inhibition, % at 20 µM | hit rate 0.88% among 340,000;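 active = inhibition above about 50% at 20 µM, limit read from the data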
Target sequence (Q9GZU7 76-261 limits assumed): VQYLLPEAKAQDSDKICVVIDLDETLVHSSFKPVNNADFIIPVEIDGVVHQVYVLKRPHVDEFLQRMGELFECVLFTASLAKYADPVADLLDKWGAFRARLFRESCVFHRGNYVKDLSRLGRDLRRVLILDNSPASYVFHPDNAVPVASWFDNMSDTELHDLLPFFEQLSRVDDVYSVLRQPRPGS
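assay system = SCP-1 phosphatase catalytic domain, residues 76-261 | buffer or medium = 50 mM Tris acetate pH 5.5, 0.005% Tween-20, 10 mM MgCl2 | incubation = enzyme reaction 45 min at room temperature, colour 5 min, stabilisation 30 min | signal = Phosphate-binding colour reagent, absorbance read at 630 nm | measure = % inhibition at 20 µM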
Each line names hits and unclear results; the compound was inactive in the other large screens.

O=S(=O)(c1ccccc1)c1nnn2c1nc(NC1CCN(Cc3ccccc3)CC1)c1ccccc12	LMPTP inh 65.5
COc1cc(/C=C2\SC(c3ccc(C)cc3)=NC2=O)ccc1O	Rpn11 inh 142.4
CCCc1nc2c(=O)n(C)c(=O)nc-2n(C)n1	STEP inh 75.6, LMPTP inh 71.5, DNMT1 inh 96.8
CCC1CCCCN1CCCNC(=O)CSc1nc2nc(C)c(Cc3ccc(C)cc3)c(C)n2n1 (stereo unspecified)	none
CN(C)c1ccc(/C=C/c2nc3ccccc3c(=O)n2-c2ccc(C(=O)O)cc2)cc1	Scp-1 inhibitor 64.1 (not shown: Rpn11 inh)
COc1ccc(N=Cc2cc(Cc3ccccc3Cl)cc([N+](=O)[O-])c2O)cc1OC	Scp-1 inhibitor 67.2
CCN(CC)C(=O)c1ncn(C)c1C(=O)N(CC)CC	Scp-1 inhibitor 92.4
Cc1nc(SCC(=O)Nc2c(C)nn(C)c2C)c2cnn(-c3ccccc3)c2n1	none
Cc1nc(N)sc1-c1csc(Nc2ncccn2)n1	STEP inh 64.5
Brc1ccc2nc(-c3ccco3)c(CC3CCCCC3)n2c1	DNMT1 inh 68.5 (no result: Scp-1 inhibitor)
COc1ccc(-c2coc3c(C)c4oc(=O)c(CCC(=O)O)c(C)c4cc23)cc1	none
COc1ccccc1C(=O)NCC(c1ccco1)N1CCc2ccccc21 (stereo unspecified)	none
CC(C(=O)O)N1C(=O)/C(=C/C=C/c2ccco2)SC1=S (stereo unspecified)	STEP inh 99.1, LMPTP inh 77.7, DNMT1 inh 83.3, Scp-1 inhibitor 79.0 (not shown: Rpn11 inh)
O=C(O)C1C2CCC(O2)C1C(=O)Nc1ccc(O)cc1 (stereo unspecified)	none
COc1cc(/C=C2\SC(N)=NC2=O)ccc1OCC(=O)Nc1ccc(C)cc1	DNMT1 inh 53.6
N=C(N)c1ccc(N=Nc2c(O)ccc3c2[nH]c2ccccc23)cc1	DNMT1 inh 50.7
Brc1ccc(C2=Nn3cnnc3SC2)cc1	none
O=C(C1=C[C@@H](c2ccccc2)C[C@@H](OCc2ccc(CO)cc2)O1)N1CCCCCCC1	none
CCCN1C(=O)/C(=C/c2c(NCCCOCC)nc3c(C)cccn3c2=O)SC1=S	Rpn11 inh 77.8
C=C1[C@@H](O)[C@H](Cc2ccccc2)N(Cc2ccccc2Br)S1(=O)=O	none
CCOC(=O)c1sc(NC(=O)C2CC2)nc1C	none
Cc1ccc(OCCSc2nc3ccccc3n2CC(=O)O)cc1	none
COc1ccc2cc3[n+](cc2c1O)CCc1cc2c(cc1-3)OCO2	LMPTP inh 64.3 (no result: STEP inh, DNMT1 inh, Rpn11 inh, Scp-1 inhibitor)
O=S(=O)(c1ccccc1)c1nnn2c1nc(NC1CCN(Cc3ccccc3)CC1)c1cc(Cl)ccc12	none
COc1ccc(C(c2c(C)n(C)n(-c3ccccc3)c2=O)c2c(C)n(C)n(-c3ccccc3)c2=O)c(OC)c1OC	none
Cc1ccc(NC(=O)CCS(=O)(=O)c2ccc3nc(C)sc3c2)c(C)c1	none (no result: Scp-1 inhibitor)
COc1ccc2c(c1)c(=O)oc1cc(OCC(=O)N3CCC(C)CC3)ccc12	DNMT1 inh 62.9, Scp-1 inhibitor 77.1
COc1ccc(CCN(Cc2ccccn2)C(=S)Nc2cccc(C)c2)cc1OC	none
O=C1C=C(Nc2ccccc2C(=O)O)c2ccccc2C1=O	DNMT1 inh 55.2
O=C(Nc1ccccn1)C(F)(F)C(F)(F)C(F)(F)C(F)(F)C(=O)Nc1ccccn1	none
O=C(COC(=O)c1ccccc1)Nc1ncc([N+](=O)[O-])s1	LMPTP inh 65.2, DNMT1 inh 92.8, Scp-1 inhibitor 82.7
O=C(O)CSc1cc(NS(=O)(=O)c2cccc([N+](=O)[O-])c2)c2ccccc2c1O	DNMT1 inh 52.4
CC(=O)c1ccc(NC(=O)c2cn(-c3ccccc3)nc2-c2ccncc2)cc1	none
CN(C)S(=O)(=O)c1ccc(C(=O)OCC(=O)c2ccc3c(c2)NC(=O)CO3)cc1	LMPTP inh 56.9
O=S(=O)(Nc1ccccc1F)c1cccc(NC(=S)NCCN2CCOCC2)c1	STEP inh 91.5
O=[N+]([O-])c1c(Nc2ccc(O)cc2)cc(Cl)c2nonc12	STEP inh 48.6
Cc1cc2c(cc1C)-c1nnnn1C(N1CCCCC1)C(=O)N2 (stereo unspecified)	none (no result: STEP inh, DNMT1 inh, Rpn11 inh, Scp-1 inhibitor)
N#Cc1ccc(OCC(=O)OCC(=O)NC2CC2)cc1	none
CC1Cc2ccccc2N1C(=S)NC(=O)C1(C)CC1(Cl)Cl (stereo unspecified)	Scp-1 inhibitor 50.1
Nc1ncnc2oc(-c3ccco3)c(-c3ccco3)c12	LMPTP inh 61.2, DNMT1 inh 93.3, Scp-1 inhibitor 65.9
Cn1nc(-c2ccccn2)nc2c(=O)n(C)c(=O)nc1-2	STEP inh 67.4, LMPTP inh 67.7, DNMT1 inh 98.0
C/C(=N\Nc1nncc2ccccc12)c1ccc(O)cc1	none
Fc1ccc(-[n+]2nc(Nc3ccccc3)sc2-c2c3ccccc3cc3ccccc23)cc1	LMPTP inh 67.2
Cc1ccc(N2CC(C(=O)Nc3ncc([N+](=O)[O-])s3)CC2=O)cc1 (stereo unspecified)	none
CC(=O)NC(CC(=O)OCC(=O)Nc1ccc2c(c1)OCO2)c1ccccc1 (stereo unspecified)	none
CN1CCc2c(sc3nc(SCC(N)=O)n(-c4ccc(Cl)cc4)c(=O)c23)C1	Rpn11 inh 81.4
O=C(Nc1ccc(Nc2ccncc2)cc1)c1ccc(Nc2ccnc3ccc([N+](=O)[O-])cc23)cc1	STEP inh 85.3, LMPTP inh 77.8 (not shown: Rpn11 inh)
CCN(Cc1ccccc1)C(=O)Cn1cc(S(=O)(=O)NC)c(S(=O)(=O)NC)c1	none
O=C(NN1C(=O)/C(=C/c2ccc(O)c(O)c2)SC1=S)c1ccccc1	DNMT1 inh 50.3 (not shown: Rpn11 inh)
C=CCC1(CC=C)CCCN1C(=O)c1ccc2oc(CCCC)nc2c1	none (no result: Scp-1 inhibitor)
O=C1/C(=C\c2ccco2)SC(=S)N1c1ccccc1	none
CCOC(=O)c1ccc(NC(=O)CSc2nnc(-c3cccs3)n2CC)cc1	none
Cc1cc(-c2csc(NCc3ccccc3)n2)c(C)n1C	DNMT1 inh 75.3
COc1ccccc1CNC(=O)[C@H](C)NC(=O)C1CCN(C(=O)[C@@H](N)C(C)C)CC1	none
O=C1/C(=C/C=C/c2ccco2)SC(=S)N1NS(=O)(=O)c1ccccc1	STEP inh 42.6, LMPTP inh 61.5, DNMT1 inh 86.9, Scp-1 inhibitor 82.2 (not shown: Rpn11 inh)
COc1cc(/C=C2\SC(=S)N(c3cccnc3)C2=O)ccc1O	DNMT1 inh 56.7 (not shown: Rpn11 inh)
Cc1ccc2nc3n(c(=O)c2c1)-c1cc2ccccc2cc1C(=O)NC3Cc1ccccc1 (stereo unspecified)	none (no result: Scp-1 inhibitor)
CC(C)Oc1ccc(C(=O)Nc2ccc(N3CCCC3)cc2)cc1	DNMT1 inh 53.0
CCc1ccc2[nH]c3nc(N/N=C/c4ccc(O)cc4O)nnc3c2c1	DNMT1 inh 61.5
CCCC[C@@H]1C=C(C(=O)O)[C@H](c2ccc(Cl)cc2)N1S(=O)(=O)c1ccc(C)cc1	none
Cc1cc2nc3s/c(=C/c4ccc(-c5ccccc5C(=O)O)o4)c(=O)n3c2cc1C	Scp-1 inhibitor 97.8 (not shown: Rpn11 inh)

Compound activity from PubChem BioAssay.
